Data published in ChEMBL document CHEMBL1121966, “(2R*,3S*)-1-[125I]Iodo-2,3-bis(4-hydroxyphenyl)pentane ([125I]iodonorhexestrol) and (2R*,3S*)-1-[77Br]Bromo-2,3-bis(4-hydroxyphenyl)pentane ([77Br]bromonorhexestrol), two gamma-emitting estrogens that show receptor-mediated uptake by target tissues in vivo” (1982).
“And” between values parts separate entries of the source, which are not always exact repeats. Identical values can stand only once.

Key:
[1] = Tissue/blood distribution ratio was measured in immature female rats at 1h, unlabeled estradiol (18 microg) coinjected; type: functional
How it was run: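 Immature female rats given iv [77Br]bromonorhexestrol with 16α-[125I]iodoestradiol (2 μCi each) plus 18 μg unlabeled estradiol coinjected; killed at 1 h. Tissue and blood were weighed and counted, and tissue-to-blood radioactivity ratios were computed; 5 animals, mean ± SD.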

Rattus norvegicus [2] = species on record: Rattus norvegicus; experiment: Percent injected dose per gram lung at 3h; type: functional
How it was run: (§1)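 Immature (25 day) female Sprague-Dawley rats (ca. 50 g) were dosed iv (jugular or tail vein) in ethanol plus 0.9% NaCl/rat serum (1:1). Doses were 2 μCi of [125I]iodonorhexestrol (≤15 pmol/dose), or 2 μCi each of [77Br]bromonorhexestrol (≤1.25 pmol/dose) and 16α-[125I]iodoestradiol (2 pmol/dose). Rats were killed at 1, 3 or 6 h; blood and tissues were weighed and γ-counted. Thyroid weight assumed 0.005 g/100 g body weight. Mean ± SD.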

[3] = Ovary/blood distribution ratio was determined in immature female rats at 1 hr with unlabeled estradiol; type: functional
How it was run: (§2)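 Immature (25-day, ca. 50 g) Sprague-Dawley female rats received an iv injection (jugular or tail vein) of HPLC-purified tracer in ethanol plus 0.9% NaCl/rat serum 1:1. Doses were 2 μCi [125I]iodo tracer (≤15 pmol), or 2 μCi [77Br]bromo tracer (≤1.25 pmol) with 2 μCi 16α-[125I]iodoestradiol. Animals were killed at 1 h; blood and tissues were weighed and γ-counted. Blocking: coinjected unlabeled estradiol, 9 μg (iodo) or 18 μg (bromo). Mean ± SD.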

[4] = Esophagus/blood distribution ratio was determined in immature female rats at 1 hr; type: functional; how it was run: as §2
Rattus norvegicus [5] = species on record: Rattus norvegicus; experiment: % compound injected per gram uterus at 6 hr; type: functional
Rattus norvegicus [6] = species on record: Rattus norvegicus; experiment: Percent injected dose per gram esophagus at 1 hr with unlabeled estradiol; type: functional; how it was run: as §2
[7] = Tissue/blood distribution ratio was measured in immature female rats at 6 hr; type: functional; how it was run: as §1
[8] = Percent injected dose per gram liver at 6 hr; type: functional; how it was run: as §1
[9] = Spleen/blood distribution ratio was determined immature female rats at 6 hr; type: functional; how it was run: as §1
Rattus norvegicus [10] = species on record: Rattus norvegicus; experiment: Percent injected dose per gram spleen at 3h; type: functional; how it was run: as §1
Rattus norvegicus [11] = species on record: Rattus norvegicus; experiment: Percent injected dose per gram liver at 3h; type: functional; how it was run: as §1
[12] = Lung/blood distribution ratio was determined in immature female rats at 6 hr; type: functional
How it was run: (§3)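 Dual-label study in immature 25-day female Sprague-Dawley rats (ca. 50 g). Each received 2 μCi [77Br]bromo tracer (≤1.25 pmol/dose) and 2 μCi 16α-[125I]iodoestradiol (2 pmol/dose) by tail or jugular vein, in ethanol diluted with saline/rat serum 1:1. Rats were killed at 3 or 6 h; blood and 11 tissues were weighed and counted. Five rats per time point; mean ± SD.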

Rattus norvegicus [13] = species on record: Rattus norvegicus; experiment: Percent injected dose per gram Uterus at 3h; type: functional; how it was run: as §3
[14] = Tissue/blood distribution ratio was measured in immature female rats at 1 hr; type: functional; how it was run: as §1
Rattus norvegicus [15] = species on record: Rattus norvegicus; experiment: Percent injected dose per gram blood at 1 hr with unlabeled estradiol; type: functional; how it was run: as §2
[16] = Uptake ratio was measured with 16-alpha-[125I]-iodo-17-beta-estradiol in immature rats at 6 hr; type: functional
How it was run: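 Immature (25 day, ca. 50 g) female Sprague-Dawley rats received iv (jugular or tail vein) 2 μCi each of the 77Br ligand (≤1.25 pmol/dose) and 16α-[125I]iodoestradiol (2 pmol/dose), in ethanol plus 0.9% NaCl/rat serum 1:1. Rats were killed at 3 or 6 h, five per time point. Blood and tissues were weighed and counted. The 77Br/125I ratio was calculated per rat and averaged. Nontarget was the mean of esophagus, spleen, lung and muscle.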

[17] = Thyroid/blood distribution ratio was determined in immature female rats at 6 hr; type: functional; how it was run: as §1
Rattus norvegicus [18] = species on record: Rattus norvegicus; experiment: Percent injected dose per gram spleen at 1 hr; type: functional; how it was run: as §1
Rattus norvegicus [19] = species on record: Rattus norvegicus; experiment: Percent injected dose per gram thyroid at 1 hr; type: functional, Thyroid gland; how it was run: as §1
Rattus norvegicus [20] = species on record: Rattus norvegicus; experiment: Percent injected dose per gram Ovaries at 1 hr; type: functional; how it was run: as §2
Rattus norvegicus [21] = species on record: Rattus norvegicus; experiment: Percent injected dose per gram kidney at 6 hr; type: functional; how it was run: as §3
[22] = Thyroid/blood distribution ratio was determined in immature female rats at 1 hr; type: functional; how it was run: as §1
[23] = Muscle/blood distribution ratio was determined in immature female rats at 1 hr; type: functional; how it was run: as §2
Rattus norvegicus [24] = species on record: Rattus norvegicus; experiment: Percent injected dose per gram Ovaries at 3h; type: functional; how it was run: as §3
[25] = Uterus/blood distribution ratio was measured in immature female rats at 6 hr; type: functional; how it was run: as §1
[26] = Spleen/blood distribution ratio was determined immature female rats at 3h; type: functional; how it was run: as §1
[27] = Lung/blood distribution ratio was determined in immature female rats at 1 hr with unlabeled estradiol; type: functional; how it was run: as §2
[28] = Esophagus/blood distribution ratio was determined in immature female rats at 6 hr; type: functional; how it was run: as §3
[29] = Kidney/blood distribution ratio was determined in immature female rats at 1 hr; type: functional; how it was run: as §2
Rattus norvegicus [30] = species on record: Rattus norvegicus; experiment: Percent injected dose per gram Muscle at 1 hr; type: functional; how it was run: as §2
Rattus norvegicus [31] = species on record: Rattus norvegicus; experiment: Percent injected dose per gram blood at 3h; type: functional; how it was run: as §3
Rattus norvegicus [32] = species on record: Rattus norvegicus; experiment: Percent injected dose per gram Muscle at 6 hr; type: functional; how it was run: as §3
Rattus norvegicus [33] = species on record: Rattus norvegicus; experiment: Percent injected dose per gram lung at 6 hr; type: functional; how it was run: as §1
[34] = Thyroid/blood distribution ratio was determined in immature female rats at 1 hr with unlabeled estradiol; type: functional
How it was run: (§4)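 Same iv biodistribution in immature female rats, killed at 1 h, with unlabeled estradiol coinjected to block receptor uptake: 9 μg with [125I]iodonorhexestrol (3 rats), 18 μg with the [77Br]bromonorhexestrol/16α-[125I]iodoestradiol pair (5 rats). Tissue and blood radioactivity were counted as % injected dose/g and tissue-to-blood ratio.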

Rattus norvegicus [35] = species on record: Rattus norvegicus; experiment: Percent injected dose per gram kidney at 1 hr; type: functional; how it was run: as §2
[36] = Ovary/blood distribution ratio was determined in immature female rats at 3h; type: functional; how it was run: as §3
[37] = Uterus/blood distribution of compound was measured in immature female rats at 1 hr with unlabeled estradiol; type: functional; how it was run: as §4
[38] = Kidney/blood distribution ratio was determined in immature female rats at 3h; type: functional; how it was run: as §3
Rattus norvegicus [39] = species on record: Rattus norvegicus; experiment: Percent injected dose per gram esophagus at 6 hr; type: functional; how it was run: as §3
Rattus norvegicus [40] = species on record: Rattus norvegicus; experiment: Percent injected dose per gram thyroid at 3h; type: functional, Thyroid gland; how it was run: as §1
Rattus norvegicus [41] = species on record: Rattus norvegicus; experiment: Percent injected dose per gram kidney at 1 hr with unlabeled estradiol; type: functional; how it was run: as §2
Rattus norvegicus [42] = species on record: Rattus norvegicus; experiment: Percent injected dose per gram Ovaries at 1 hr with unlabeled estradiol; type: functional; how it was run: as §2
[43] = Uterus/blood distribution ratio was measured in immature female rats at 3h; type: functional; how it was run: as §1
Rattus norvegicus [44] = species on record: Rattus norvegicus; experiment: Percent injected dose per gram kidney at 3h; type: functional; how it was run: as §3
[45] = Liver/blood distribution ratio was determined in immature female rats at 1 hr; type: functional; how it was run: as §2
Rattus norvegicus [46] = species on record: Rattus norvegicus; experiment: Percent injected dose per gram thyroid at 6 hr; type: functional, Thyroid gland; how it was run: as §1
[47] = Lung/blood distribution ratio was determined in immature female rats at 3h; type: functional; how it was run: as §3
[48] = Muscle/blood distribution ratio was determined immature female rats at 1 hr with unlabeled estradiol; type: functional; how it was run: as §2
[49] = Ovary/blood distribution ratio was determined in immature female rats at 1 hr; type: functional; how it was run: as §2
[50] = Kidney/blood distribution ratio was determined in immature female rats at 1 hr with unlabeled estradiol; type: functional; how it was run: as §2
Rattus norvegicus [51] = species on record: Rattus norvegicus; experiment: Percent injected dose per gram liver at 1 hr with unlabeled estradiol; type: functional; how it was run: as §4
[52] = Liver/blood distribution ratio was determined in immature female rats at 3h; type: functional; how it was run: as §3
Rattus norvegicus [53] = species on record: Rattus norvegicus; experiment: Percent injected dose per gram blood at 6 hr; type: functional; how it was run: as §3
[54] = Esophagus/blood distribution ratio was determined in immature female rats at 1 hr with unlabeled estradiol; type: functional; how it was run: as §2

Question: Which Ratio [1] does the source give for `CC[C@H](c1ccc(O)cc1)[C@@H](CBr)c1ccc(O)cc1` here?
Answer: 1

Question: What about the Injected dose (Rattus norvegicus [2]) of the same compound?
Answer: 0.95%

Question: And the Ratio [3]?
Answer: 0.74

Question: What about the Ratio [4] of the same compound?
Answer: 0.54

Question: What about the Injected (Rattus norvegicus [5]) of the same compound?
Answer: 3.19

Question: What about the Injected dose (Rattus norvegicus [6]) of the same compound?
Answer: 0.56%

Question: And the Ratio [7]?
Answer: 1

Question: What about the Injected dose [8] of the same compound?
Answer: 0.93%

Question: What about the Ratio [9] of the same compound?
Answer: 0.55

Question: What about the Injected dose (Rattus norvegicus [10]) of the same compound?
Answer: 0.6%

Question: And the Injected dose (Rattus norvegicus [11])?
Answer: 1.05%

Question: And the Ratio [12]?
Answer: 0.76

Question: And the Injected dose (Rattus norvegicus [13])?
Answer: 3.59%

Question: And the Ratio [14]?
Answer: 1

Question: What about the Injected dose (Rattus norvegicus [15]) of the same compound?
Answer: 0.98%

Question: What about the Ratio [16] of the same compound?
Answer: 0.58 and 0.33%

Question: What about the Ratio [17] of the same compound?
Answer: 0.13

Question: What about the Injected dose (Rattus norvegicus [18]) of the same compound?
Answer: 0.38%

Question: And the Injected dose (Rattus norvegicus [19])?
Answer: 0.26%

Question: And the Injected dose (Rattus norvegicus [20])?
Answer: 1.38%

Question: And the Injected dose (Rattus norvegicus [21])?
Answer: 0.9%

Question: What about the Ratio [22] of the same compound?
Answer: 0.32

Question: What about the Ratio [23] of the same compound?
Answer: 0.48

Question: What about the Injected dose (Rattus norvegicus [24]) of the same compound?
Answer: 1.28%

Question: What about the Ratio [25] of the same compound?
Answer: 2.51

Question: What about the Ratio [26] of the same compound?
Answer: 0.48

Question: What about the Ratio [27] of the same compound?
Answer: 0.82

Question: What about the Ratio [28] of the same compound?
Answer: 0.5

Question: And the Ratio [29]?
Answer: 1.29

Question: What about the Injected dose (Rattus norvegicus [30]) of the same compound?
Answer: 0.29%

Question: What about the Injected dose (Rattus norvegicus [31]) of the same compound?
Answer: 1.24%

Question: What about the Injected dose (Rattus norvegicus [32]) of the same compound?
Answer: 0.35%

Question: What about the Injected dose (Rattus norvegicus [33]) of the same compound?
Answer: 1.02%

Question: And the Ratio [34]?
Answer: 0.25

Question: And the Injected dose (Rattus norvegicus [35])?
Answer: 0.94%

Question: What about the Ratio [36] of the same compound?
Answer: 1.23

Question: And the Ratio [37]?
Answer: 0.98

Question: And the Ratio [38]?
Answer: 0.76

Question: What about the Injected dose (Rattus norvegicus [39]) of the same compound?
Answer: 0.68%

Question: What about the “Injected dose (g)” value (Rattus norvegicus [40]) of the same compound?
Answer: 0.09%

Question: And the Injected dose (Rattus norvegicus [41])?
Answer: 0.7%

Question: What about the Injected dose (Rattus norvegicus [42]) of the same compound?
Answer: 0.72%

Question: What about the Ratio [43] of the same compound?
Answer: 2.86

Question: And the Injected dose (Rattus norvegicus [44])?
Answer: 0.84%

Question: What about the Ratio [45] of the same compound?
Answer: 1.69

Question: And the Injected dose (Rattus norvegicus [46])?
Answer: 0.18%

Question: What about the Ratio [47] of the same compound?
Answer: 0.68

Question: And the Ratio [48]?
Answer: 0.31

Question: And the Ratio [49]?
Answer: 1.98

Question: And the Ratio [50]?
Answer: 0.84

Question: What about the Injected dose (Rattus norvegicus [51]) of the same compound?
Answer: 1.46%

Question: What about the Ratio [52] of the same compound?
Answer: 0.84

Question: What about the Injected dose (Rattus norvegicus [53]) of the same compound?
Answer: 1.36%

Question: And the Ratio [54]?
Answer: 0.59
